For this assay, the target named is Peptidyl-prolyl cis-trans isomerase A (Homo sapiens, UniProt P62937). The assay is described as follows: Binding affinity towards cyclophilin A by fluorescence. The essentials:
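Recombinant human cyclophilin A, expressed in E. coli with IPTG induction and partially purified by ammonium sulfate fractionation and DEAE-Sepharose. Intrinsic Trp fluorescence enhancement measured at room temperature in 50 mM Tris-HCl pH 7.6, 0.1 M NaCl. Kd from nonlinear least-squares fit to a quadratic binding equation.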

Structures are written as SMILES.

Sequence of Peptidyl-prolyl cis-trans isomerase A (P62937 whole entry): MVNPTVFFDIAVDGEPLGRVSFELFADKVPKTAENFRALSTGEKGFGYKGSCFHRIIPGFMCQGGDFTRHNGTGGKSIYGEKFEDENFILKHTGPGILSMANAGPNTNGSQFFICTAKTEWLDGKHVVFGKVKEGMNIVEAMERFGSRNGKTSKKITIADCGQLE

As to `COC(=O)[C@]12CCCN1C(=O)[C@](Cc1ccc3ccccc3c1)(NC(=O)OCc1ccccc1)CC2`, the affinity, expressed as Kd, was 4.7 µM.
For the compound `COC(=O)[C@]12CCCN1C[C@@H](NC(=O)OC(C)(C)C)CC2`, the Kd (in general, a measure of binding affinity in units of concentration) is above 200 µM.
Take `COC(=O)[C@]12CCCN1C(=O)[C@](Cc1ccc3ccccc3c1)(NC(C)=O)CC2`: the Kd came to 1.5 µM.
The compound `COC(=O)[C@]12CCCN1C(=O)[C@@H](NC(=O)OC(C)(C)C)CC2` came in with a Kd above 200 µM.
`COC(=O)[C@]12CCCN1C(=O)[C@](Cc1ccc3ccccc3c1)(NC(=O)OC(C)(C)C)CC2` yielded a Kd of 17 µM.
Take `COC(=O)[C@]12CCCN1C(=O)[C@](Cc1ccccc1)(NC(=O)OCc1ccccc1)CC2`: the Kd was determined as 124 µM.
Regarding `COC(=O)[C@]12CCCN1C[C@H](NC(=O)OC(C)(C)C)CC2`, the Kd was above 200 µM.
Compound `COC(=O)[C@]12CCCN1C(=O)[C@H](NC(=O)OCc1ccccc1)CC2` showed an equilibrium dissociation constant (Kd) above 200 µM.
The same measure for `COC(=O)[C@]12CCCN1C(=O)[C@H](NC(=O)OC(C)(C)C)CC2`: above 200 µM.
In turn, `COC(=O)[C@]12CCCN1C(=O)[C@](Cc1ccccc1)(NC(=O)OC(C)(C)C)CC2` yielded a Kd of 140 µM.
The same measure for `COC(=O)[C@]12CCCN1C[C@](Cc1ccc3ccccc3c1)(NC(=O)OC(C)(C)C)CC2`: 77 µM.

Values taken from ChEMBL document CHEMBL1134550, “Structure-activity studies of ground- and transition-state analogue inhibitors of cyclophilin” (J Med Chem, 2001).
